Results taken from ChEMBL document CHEMBL1150387, “Development and experimental validation of a docking strategy for the generation of kinase-targeted libraries” (J Med Chem, 2008).

Experiments:
[1] = biological target: Receptor-type tyrosine-protein kinase FLT3 (Homo sapiens) (UniProt P36888); test: Inhibition of FLT3 at 10 uM by HTRF assay relative to control
How it was run: (§1)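 HTRF kinase assay, one panel of kinases. Inhibitor stock 50 µM in 100% DMSO; tested at 10 µM. ATP and substrate at final levels near Km. Final buffer: 50 mM Hepes/NaOH pH 7.4, 40 µM Na3VO4, 0.005% Tween-20, 1 mM DTT, MnCl2 or MgCl2 at kinase-dependent levels. Started by adding ATP/substrate. Reaction run at room temperature, time varied by kinase. Detection mix in 50 mM Hepes pH 7.4, 0.1% BSA, 150 mM KF, incubated ≥1 h at room temperature. Activity expressed as % of uninhibited control; n=2.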

[2] = biological target: Protein kinase C gamma type (Homo sapiens) (UniProt P05129); test: Inhibition of PKCgamma at 10 uM by HTRF assay relative to control; how it was run: as §1
[3] = biological target: Calcium/calmodulin-dependent protein kinase type II subunit alpha (Homo sapiens) (UniProt Q9UQM7); test: Inhibition of CaMK2alpha at 10 uM by HTRF assay relative to control; how it was run: as §1
[4] = biological target: Protein kinase C alpha type (Homo sapiens) (UniProt P17252); test: Inhibition of PKCalpha at 10 uM by HTRF assay relative to control; how it was run: as §1
[5] = biological target: Protein-tyrosine kinase 6 (Homo sapiens) (UniProt Q13882); test: Inhibition of Brk at 10 uM by HTRF assay relative to control; how it was run: as §1
[6] = biological target: 3-phosphoinositide-dependent protein kinase 1 (Homo sapiens) (UniProt O15530); test: Inhibition of PDK1 at 10 uM by HTRF assay relative to control
[7] = biological target: T1, Ephrin type-B receptor 4 (Homo sapiens) (UniProt P54760); test: Inhibition of EphB4 at 10 uM by HTRF assay relative to control; how it was run: as §1
T1 sequence (whole entry): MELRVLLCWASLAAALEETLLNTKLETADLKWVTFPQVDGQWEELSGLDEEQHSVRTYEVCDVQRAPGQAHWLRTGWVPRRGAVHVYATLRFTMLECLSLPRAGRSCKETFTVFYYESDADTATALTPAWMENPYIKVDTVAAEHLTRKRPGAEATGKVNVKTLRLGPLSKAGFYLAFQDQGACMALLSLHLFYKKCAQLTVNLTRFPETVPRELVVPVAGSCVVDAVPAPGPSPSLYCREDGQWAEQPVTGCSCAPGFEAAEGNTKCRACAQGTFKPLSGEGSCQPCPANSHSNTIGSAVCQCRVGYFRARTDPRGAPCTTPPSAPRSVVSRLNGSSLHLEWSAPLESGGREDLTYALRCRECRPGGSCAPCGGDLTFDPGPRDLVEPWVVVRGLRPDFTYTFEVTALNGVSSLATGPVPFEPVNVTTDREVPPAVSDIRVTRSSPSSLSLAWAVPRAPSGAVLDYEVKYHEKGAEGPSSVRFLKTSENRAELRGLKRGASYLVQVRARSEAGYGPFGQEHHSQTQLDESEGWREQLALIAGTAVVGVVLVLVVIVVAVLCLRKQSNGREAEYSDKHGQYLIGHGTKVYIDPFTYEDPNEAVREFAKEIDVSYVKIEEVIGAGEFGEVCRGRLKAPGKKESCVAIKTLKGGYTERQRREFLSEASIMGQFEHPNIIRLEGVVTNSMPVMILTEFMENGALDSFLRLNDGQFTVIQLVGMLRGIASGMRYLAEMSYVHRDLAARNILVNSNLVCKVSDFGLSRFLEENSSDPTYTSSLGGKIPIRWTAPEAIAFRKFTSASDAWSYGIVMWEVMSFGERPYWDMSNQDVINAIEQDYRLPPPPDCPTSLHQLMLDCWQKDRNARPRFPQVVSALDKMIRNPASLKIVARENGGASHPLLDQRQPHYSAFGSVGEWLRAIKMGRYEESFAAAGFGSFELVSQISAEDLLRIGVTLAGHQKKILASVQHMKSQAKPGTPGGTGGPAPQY

[8] = Inhibition of IRK at 10 uM by HTRF assay relative to control; how it was run: as §1
[9] = biological target: Platelet-derived growth factor receptor beta (Homo sapiens) (UniProt P09619); test: Inhibition of PDGFRbeta at 10 uM by HTRF assay relative to control; how it was run: as §1
[10] = biological target: Ribosomal protein S6 kinase beta-1 (Homo sapiens) (UniProt P23443); test: Inhibition of p70S6K at 10 uM by HTRF assay relative to control; how it was run: as §1
[11] = biological target: Mitogen-activated protein kinase 1 (Homo sapiens) (UniProt P28482); test: Inhibition of ERK2 at 10 uM by HTRF assay relative to control; how it was run: as §1
[12] = Inhibition of PKA at 10 uM by HTRF assay relative to control; how it was run: as §1
[13] = biological target: Fibroblast growth factor receptor 1 (Homo sapiens) (UniProt P11362); test: Inhibition of FGFR1 at 10 uM by HTRF assay relative to control; how it was run: as §1
[14] = biological target: Ribosomal protein S6 kinase alpha-3 (Homo sapiens) (UniProt P51812); test: Inhibition of RSK2 at 10 uM by HTRF assay relative to control; how it was run: as §1
[15] = biological target: T2, Inhibitor of nuclear factor kappa-B kinase subunit beta (Homo sapiens) (UniProt O14920); test: Inhibition of IKK-beta at 10 uM by HTRF assay relative to control; how it was run: as §1
T2 sequence (whole entry): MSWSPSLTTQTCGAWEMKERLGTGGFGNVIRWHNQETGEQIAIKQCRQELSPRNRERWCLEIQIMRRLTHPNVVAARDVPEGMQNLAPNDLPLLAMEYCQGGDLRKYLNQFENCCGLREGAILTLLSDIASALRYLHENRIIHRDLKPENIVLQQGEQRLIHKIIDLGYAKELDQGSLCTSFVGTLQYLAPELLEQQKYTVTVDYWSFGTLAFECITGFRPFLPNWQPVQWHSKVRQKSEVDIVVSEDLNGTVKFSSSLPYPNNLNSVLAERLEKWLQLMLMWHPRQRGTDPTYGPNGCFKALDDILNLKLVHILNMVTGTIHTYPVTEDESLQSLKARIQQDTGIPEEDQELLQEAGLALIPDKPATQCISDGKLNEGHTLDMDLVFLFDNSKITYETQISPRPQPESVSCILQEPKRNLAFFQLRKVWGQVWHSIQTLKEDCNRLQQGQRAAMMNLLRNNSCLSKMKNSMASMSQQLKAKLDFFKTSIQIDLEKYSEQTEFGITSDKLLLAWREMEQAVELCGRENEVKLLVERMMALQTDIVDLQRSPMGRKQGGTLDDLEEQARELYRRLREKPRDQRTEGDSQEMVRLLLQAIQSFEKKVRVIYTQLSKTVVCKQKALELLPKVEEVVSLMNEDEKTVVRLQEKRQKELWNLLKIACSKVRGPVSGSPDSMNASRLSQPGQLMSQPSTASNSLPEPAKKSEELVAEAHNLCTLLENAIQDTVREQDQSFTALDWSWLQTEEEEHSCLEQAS

[16] = biological target: Tyrosine-protein kinase Lck (Homo sapiens) (UniProt P06239); test: Inhibition of Lck at 10 uM by HTRF assay relative to control; how it was run: as §1

Sequence of Ribosomal protein S6 kinase beta-1 (Homo sapiens) (P23443 whole entry, looked up): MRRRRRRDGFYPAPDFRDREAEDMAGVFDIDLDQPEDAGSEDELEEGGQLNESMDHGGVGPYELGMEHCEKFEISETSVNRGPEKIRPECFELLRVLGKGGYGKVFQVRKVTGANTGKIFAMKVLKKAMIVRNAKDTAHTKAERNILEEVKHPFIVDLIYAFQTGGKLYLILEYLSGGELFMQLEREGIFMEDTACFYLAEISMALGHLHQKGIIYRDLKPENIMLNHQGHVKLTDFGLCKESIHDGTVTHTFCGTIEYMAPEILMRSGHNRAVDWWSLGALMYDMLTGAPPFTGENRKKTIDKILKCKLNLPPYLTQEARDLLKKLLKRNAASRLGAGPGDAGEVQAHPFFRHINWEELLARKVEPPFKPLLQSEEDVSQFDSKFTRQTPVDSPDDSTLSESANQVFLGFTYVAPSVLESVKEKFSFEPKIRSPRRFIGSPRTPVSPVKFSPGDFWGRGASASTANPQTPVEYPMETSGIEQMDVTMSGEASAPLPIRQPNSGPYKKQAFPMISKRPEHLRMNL
Sequence of Platelet-derived growth factor receptor beta (Homo sapiens) (P09619 whole entry): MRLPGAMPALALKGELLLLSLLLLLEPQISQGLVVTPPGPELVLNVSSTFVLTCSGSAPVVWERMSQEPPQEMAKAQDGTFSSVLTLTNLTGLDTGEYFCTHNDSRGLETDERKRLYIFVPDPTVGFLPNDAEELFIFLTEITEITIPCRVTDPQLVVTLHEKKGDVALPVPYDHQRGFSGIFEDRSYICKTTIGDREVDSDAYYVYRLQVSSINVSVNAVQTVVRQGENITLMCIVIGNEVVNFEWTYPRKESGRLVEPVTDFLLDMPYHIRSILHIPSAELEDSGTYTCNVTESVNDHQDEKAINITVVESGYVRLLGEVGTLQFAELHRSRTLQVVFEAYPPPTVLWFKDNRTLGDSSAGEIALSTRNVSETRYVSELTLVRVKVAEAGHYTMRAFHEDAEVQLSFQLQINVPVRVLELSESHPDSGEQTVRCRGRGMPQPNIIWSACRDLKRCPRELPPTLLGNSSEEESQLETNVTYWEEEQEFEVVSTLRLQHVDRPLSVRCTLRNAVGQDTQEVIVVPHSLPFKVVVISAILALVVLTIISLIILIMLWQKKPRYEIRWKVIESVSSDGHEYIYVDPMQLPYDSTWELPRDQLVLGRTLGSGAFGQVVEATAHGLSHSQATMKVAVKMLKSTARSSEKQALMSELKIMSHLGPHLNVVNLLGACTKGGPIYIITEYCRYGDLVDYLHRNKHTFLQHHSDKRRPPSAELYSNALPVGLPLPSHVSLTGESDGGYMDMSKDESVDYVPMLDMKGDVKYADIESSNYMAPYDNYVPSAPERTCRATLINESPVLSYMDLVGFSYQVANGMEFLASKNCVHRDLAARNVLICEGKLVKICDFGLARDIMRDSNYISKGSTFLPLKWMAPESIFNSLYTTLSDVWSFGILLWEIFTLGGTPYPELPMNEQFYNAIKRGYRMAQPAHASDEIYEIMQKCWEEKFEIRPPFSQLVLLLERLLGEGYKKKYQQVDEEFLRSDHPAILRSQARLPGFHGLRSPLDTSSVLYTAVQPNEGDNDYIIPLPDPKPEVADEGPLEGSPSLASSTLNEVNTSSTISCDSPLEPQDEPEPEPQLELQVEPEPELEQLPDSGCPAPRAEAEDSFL
Sequence of Receptor-type tyrosine-protein kinase FLT3 (Homo sapiens) (P36888 whole entry): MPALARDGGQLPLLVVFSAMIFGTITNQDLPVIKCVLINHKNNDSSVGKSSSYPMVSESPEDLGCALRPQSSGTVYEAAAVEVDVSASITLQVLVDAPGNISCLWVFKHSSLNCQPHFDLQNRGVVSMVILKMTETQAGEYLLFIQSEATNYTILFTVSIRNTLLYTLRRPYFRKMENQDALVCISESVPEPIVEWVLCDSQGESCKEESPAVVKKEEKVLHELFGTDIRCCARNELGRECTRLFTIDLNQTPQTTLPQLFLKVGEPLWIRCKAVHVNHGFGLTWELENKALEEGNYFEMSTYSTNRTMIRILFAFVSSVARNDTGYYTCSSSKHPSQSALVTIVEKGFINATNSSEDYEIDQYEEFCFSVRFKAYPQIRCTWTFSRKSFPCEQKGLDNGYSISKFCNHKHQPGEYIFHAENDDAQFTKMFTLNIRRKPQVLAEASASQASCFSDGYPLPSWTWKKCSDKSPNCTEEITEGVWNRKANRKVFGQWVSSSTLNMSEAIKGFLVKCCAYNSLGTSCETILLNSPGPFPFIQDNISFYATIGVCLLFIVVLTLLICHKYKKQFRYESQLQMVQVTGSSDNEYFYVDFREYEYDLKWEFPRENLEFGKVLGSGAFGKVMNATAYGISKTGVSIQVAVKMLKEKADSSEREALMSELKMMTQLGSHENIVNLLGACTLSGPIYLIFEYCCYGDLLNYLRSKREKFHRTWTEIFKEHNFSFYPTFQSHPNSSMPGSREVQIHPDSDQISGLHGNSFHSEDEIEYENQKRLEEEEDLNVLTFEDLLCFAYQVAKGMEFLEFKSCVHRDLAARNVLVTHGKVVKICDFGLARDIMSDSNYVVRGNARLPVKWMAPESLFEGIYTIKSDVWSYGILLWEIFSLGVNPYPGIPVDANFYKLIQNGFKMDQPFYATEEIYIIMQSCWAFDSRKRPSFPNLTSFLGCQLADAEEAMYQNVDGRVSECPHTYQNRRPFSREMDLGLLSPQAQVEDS
Sequence of Ribosomal protein S6 kinase alpha-3 (Homo sapiens) (P51812 whole entry): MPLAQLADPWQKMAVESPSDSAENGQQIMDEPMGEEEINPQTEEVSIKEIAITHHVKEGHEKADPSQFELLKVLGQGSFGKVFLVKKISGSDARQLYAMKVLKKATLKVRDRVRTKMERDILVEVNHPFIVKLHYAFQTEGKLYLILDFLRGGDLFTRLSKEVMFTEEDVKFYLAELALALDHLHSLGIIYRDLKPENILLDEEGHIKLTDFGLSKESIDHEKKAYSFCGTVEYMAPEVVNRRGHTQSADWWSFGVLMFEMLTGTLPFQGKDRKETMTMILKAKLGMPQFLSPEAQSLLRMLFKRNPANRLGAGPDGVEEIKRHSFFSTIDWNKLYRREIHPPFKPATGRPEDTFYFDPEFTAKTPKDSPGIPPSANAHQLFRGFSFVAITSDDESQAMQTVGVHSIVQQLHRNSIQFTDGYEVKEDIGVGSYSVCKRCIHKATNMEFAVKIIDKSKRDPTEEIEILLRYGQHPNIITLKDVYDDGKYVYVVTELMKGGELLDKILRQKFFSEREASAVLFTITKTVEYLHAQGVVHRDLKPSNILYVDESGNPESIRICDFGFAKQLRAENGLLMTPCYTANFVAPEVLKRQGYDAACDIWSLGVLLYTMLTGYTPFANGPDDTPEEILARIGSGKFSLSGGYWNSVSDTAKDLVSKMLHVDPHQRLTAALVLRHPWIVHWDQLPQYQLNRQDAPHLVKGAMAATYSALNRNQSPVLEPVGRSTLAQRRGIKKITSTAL
Sequence of Mitogen-activated protein kinase 1 (Homo sapiens) (P28482 whole entry): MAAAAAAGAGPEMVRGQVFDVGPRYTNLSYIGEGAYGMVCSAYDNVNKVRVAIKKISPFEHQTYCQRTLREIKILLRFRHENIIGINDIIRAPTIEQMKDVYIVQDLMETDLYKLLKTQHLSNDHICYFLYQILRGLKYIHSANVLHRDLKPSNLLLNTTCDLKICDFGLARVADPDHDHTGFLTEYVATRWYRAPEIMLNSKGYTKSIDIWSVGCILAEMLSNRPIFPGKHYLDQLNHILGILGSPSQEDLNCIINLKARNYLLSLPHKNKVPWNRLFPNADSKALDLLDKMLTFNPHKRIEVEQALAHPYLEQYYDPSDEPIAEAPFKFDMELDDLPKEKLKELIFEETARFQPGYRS
Sequence of Protein-tyrosine kinase 6 (Homo sapiens) (Q13882 whole entry, looked up): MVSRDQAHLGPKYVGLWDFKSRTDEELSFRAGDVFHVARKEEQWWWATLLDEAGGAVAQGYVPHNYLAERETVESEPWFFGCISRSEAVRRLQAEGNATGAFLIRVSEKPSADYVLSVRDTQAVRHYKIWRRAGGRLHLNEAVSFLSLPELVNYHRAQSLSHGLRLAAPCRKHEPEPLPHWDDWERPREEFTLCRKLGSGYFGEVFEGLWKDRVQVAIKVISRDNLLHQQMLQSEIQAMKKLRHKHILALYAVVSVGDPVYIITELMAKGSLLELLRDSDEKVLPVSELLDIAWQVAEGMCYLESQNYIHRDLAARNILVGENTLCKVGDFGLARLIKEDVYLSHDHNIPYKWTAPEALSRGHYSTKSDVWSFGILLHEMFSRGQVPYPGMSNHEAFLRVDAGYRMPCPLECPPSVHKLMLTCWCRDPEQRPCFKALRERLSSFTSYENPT
Sequence of Calcium/calmodulin-dependent protein kinase type II subunit alpha (Homo sapiens) (Q9UQM7 whole entry): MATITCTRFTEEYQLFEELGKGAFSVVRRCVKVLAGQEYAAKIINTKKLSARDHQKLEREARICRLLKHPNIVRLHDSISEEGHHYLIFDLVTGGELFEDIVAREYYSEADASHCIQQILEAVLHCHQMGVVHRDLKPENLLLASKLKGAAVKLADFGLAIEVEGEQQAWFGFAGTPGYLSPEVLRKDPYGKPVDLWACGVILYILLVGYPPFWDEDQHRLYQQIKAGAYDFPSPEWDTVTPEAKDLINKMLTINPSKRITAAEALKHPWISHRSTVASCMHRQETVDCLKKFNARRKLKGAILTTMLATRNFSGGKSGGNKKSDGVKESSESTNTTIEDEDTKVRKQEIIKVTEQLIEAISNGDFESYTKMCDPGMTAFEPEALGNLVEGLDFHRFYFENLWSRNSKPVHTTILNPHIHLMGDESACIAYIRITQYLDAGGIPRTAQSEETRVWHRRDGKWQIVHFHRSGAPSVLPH

inhibition [1] | inhibition [2] | inhibition [3] | inhibition [4] | inhibition [5] | inhibition [6] | inhibition [7] | inhibition [8] | inhibition [9] | inhibition [10] | inhibition [11] | inhibition [12] | inhibition [13] | inhibition [14] | inhibition [15] | inhibition [16] | SMILES
99% | 30% | 0% | 1% | 81% | 3% | 57% | 83% | 98% | 23% | 0% | 4% | 95% | 9% | 45% | 84% | O=C(NC[C@@H]1CCCO1)c1cccc(Nc2nccc(Nc3ccc4ncsc4c3)n2)c1
0% | 5% | 0% | 0% | 10% | 0% | 0% | 0% | 0% | 5% | 1% | 6% | 0% | 0% | 1% | 0% | Nc1nc(Nc2ccccc2)cc(N2CCC(C(=O)NCCc3ccccn3)CC2)n1
11% | 0% | 0% | 0% | 0% | 7% | 0% | 0% | 14% | 10% | 0% | 1% | 13% | 0% | 4% | 0% | Nc1nc(Nc2ccc3ncsc3c2)cc(N2CCC[C@H]2C(=O)NCCc2cccc(I)c2)n1
0% | 6% | 0% | 5% | 11% | 0% | 0% | 0% | 23% | 9% | 6% | 0% | 30% | 0% | 8% | 10% | Cc1cccc(N(C)c2cc(Nc3cccc(C(=O)N(C)CCc4ccccn4)c3)ncn2)c1
86% | 14% | 0% | 0% | 36% | 8% | 5% | 66% | 93% | 9% | 0% | 0% | 82% | 57% | 9% | 45% | Cc1cccc(Nc2nccc(Nc3cccc(C(=O)N(C)CCc4ccccn4)c3)n2)c1
15% | 2% | 0% | 7% | 12% | 0% | 0% | 0% | 37% | 8% | 4% | 0% | 5% | 0% | 0% | 24% | Cc1cccc(N(C)c2cc(Nc3cccc(C(=O)NCCCn4ccnc4)c3)ncn2)c1
0% | 2% | 0% | 0% | 4% | 10% | 0% | 0% | 5% | 13% | 0% | 0% | 4% | 0% | 5% | 0% | CN(C)CC(C)(C)CNC(=O)[C@@H]1CCCN1c1nccc(Nc2ccccc2)n1
0% | 1% | 0% | 0% | 21% | 4% | 0% | 6% | 3% | 8% | 0% | 0% | 7% | 0% | 6% | 0% | COc1cccc(Nc2cc(Nc3cccc(C(=O)N(C)CCc4ccccn4)c3)nc(N)n2)c1
0% | 2% | 0% | 0% | 16% | 3% | 0% | 0% | 1% | 7% | 5% | 0% | 5% | 0% | 3% | 0% | Cc1cccc(N(C)c2cc(N3CCN(C(=O)Cc4c[nH]c5ccccc45)CC3)ncn2)c1
0% | 3% | 0% | 0% | 0% | 0% | 0% | 0% | 8% | 9% | 0% | 0% | 2% | 0% | 1% | 0% | O=C(NC1Cc2ccccc2C1)c1cccc(Nc2ccnc(N3CCN(c4ccccc4)CC3)n2)c1
